Compound activity: PubChem BioAssay, Broad Institute
An excerpt weighted towards active compounds, which were near 1.5% of everything screened.
PGC1a acetyl inh: PGC1a acetylation modulation, inhibitor mode. U2OS PGC1a acetylation, AlphaScreen anti-acetyl-lysine; with virally co-expressed GCN5 acetyltransferase. inhibition, % at 15.6 µM. 0.17% of 350,000 active;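 active = every replicate shows inhibition of at least 40%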
Cneo AK release: causes C. neoformans cell lysis | adenylate kinase release luminescence, 4 h; normalised: neutral wells 0, clomiphene wells 100 | lysis activity, % at 15 µM | 0.2% of 360,000 active | AID 651654;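 active = mean lysis activity across replicates of at least 80%, whatever share of replicates individually reach that level; inactive = mean lysis activity below 80%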
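Signal: Adenylate kinase release luminescence | Assay system: Log-phase Cryptococcus neoformans yeast cells | Input: Cells at 5 × 10^6 per mL | Buffer or medium: Fresh YPD growth medium | Compound: Single dose | Schedule: Static 4 h at 37 °C with compound, 1 h detection | Controls: Clomiphene | Read-out: Luminescence rise reflecting yeast cell lysis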
Wnt bcat act: Wnt/beta-catenin pathway activation; activation, % at 9.35 µM; Wnt/beta-catenin reporter cell assay, activator, plate reader; 1.2% of 300,000 active; in the data active = activation above about 30%, passing the limit was not always enough
MITF act: activators of MITF-driven TRPM1 promoter activity in SK-MEL-5 cells. SK-MEL-5 TRPM1-promoter luciferase, 24 h; % of positive control, neutral wells = 0. activation, % at 12.5 µM. 0.75% of 300,000 active;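 active = mean activation of at least 80% with every replicate also reaching 80%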
Of the large screens only hits and unclear results are named; the others gave an inactive call; ! = repeats disagree.

COc1ccccc1-c1ccccc1[C@H]1[C@@H](CO)N(C(=O)C2CC2)[C@H]1C#N	none (no result: Cneo AK release, Wnt bcat act, MITF act)
Cc1ccc(NC(=O)c2ccc(Nc3ccccc3F)nc2)cc1	Wnt bcat act 38 (no result: PGC1a acetyl inh, Cneo AK release)
Cc1ccc(NC(=O)Nc2cnc3ccccc3c2)cc1	Wnt bcat act 39, MITF act inconclusive (no result: Cneo AK release)
O=C(CC(SCc1ccco1)c1ccc(O)cc1)c1cccs1 (configuration not stated)	none (no result: Wnt bcat act)
COc1ccc2nc(NC3=NCCC3)sc2c1	Wnt bcat act 57
C[C@H](CO)N1C[C@H](C)[C@H](CN(C)Cc2ccccc2)Oc2cc(C#Cc3ccccn3)ccc2S1(=O)=O	Cneo AK release 99 (no result: Wnt bcat act, MITF act)
OC(c1cc(-c2ccc(C(F)(F)F)cc2)nc(C(F)(F)F)c1)C1CCCCN1 (configuration not stated)	none
c1ccc(-c2nc3ccccc3s2)nc1	Wnt bcat act 59!
O=c1[nH]nc(-c2ccc(NCCCO)c([N+](=O)[O-])c2)c2ccccc12	PGC1a acetyl inh 59.3
Cc1ccc(-c2nnc(-c3cc(C)on3)o2)cc1	Wnt bcat act 49 (no result: PGC1a acetyl inh)
CC1C=NC(S(=O)(=O)N2CC[C@@H]3[C@@H](CO)N(C)c4ccc(-c5cccc(F)c5)cc4[C@@H]32)=N1 (some centres not stated)	none (no result: Wnt bcat act, MITF act)
C/C(=N\Nc1ccc(C(=O)O)cc1)c1ccc2c(c1)Nc1ccccc1S2	MITF act 124.5
Fc1cc(Br)ccc1COc1ccc(-c2nnco2)cc1	MITF act 119 (no result: PGC1a acetyl inh)
C[C@H](CO)N1C[C@H](C)[C@H](CN(C)S(=O)(=O)c2ccc(Cl)cc2)Oc2c(NC(=O)c3nc4ccccc4s3)cccc2C1=O	none (no result: Wnt bcat act, MITF act)
COc1ccc2nc(SCC(=O)NC(C)(C)C)[nH]c2c1	none (no result: Cneo AK release, Wnt bcat act)
Nc1ccc(-c2nc3ccccc3s2)cn1	Wnt bcat act 38 (no result: PGC1a acetyl inh)
Cc1ccc(C(=O)Nc2nc3c(s2)CCCC3)o1	Wnt bcat act 57
CN(C)CC(=O)N[C@H]1C=C[C@@H](CC(=O)NCCN2CCCCC2)O[C@H]1CO	none (no result: Wnt bcat act, MITF act)
C[C@H](CO)N1C[C@H](C)[C@@H](CN(C)S(C)(=O)=O)Oc2cc(C#Cc3ccccc3)ccc2S1(=O)=O	Cneo AK release 91 (no result: Wnt bcat act, MITF act)
COc1ccc(C(=O)NN=C2CCCC2)cc1	none (no result: MITF act)
Cc1cc(-c2nnc(-c3cccc(C(F)(F)F)c3)o2)no1	none (no result: Cneo AK release)
CCCOc1ccc(C(=O)Nc2ccc3c(c2)OCO3)cc1	Wnt bcat act 43 (no result: PGC1a acetyl inh)
COc1ccc(NC(=O)Nc2ccc3c(c2)C(=O)N([C@@H](C)CO)C[C@H](C)[C@@H](CN(C)C(=O)Nc2ccc(C(F)(F)F)cc2)OCCCC[C@H](C)O3)cc1	none (no result: Wnt bcat act, MITF act)
COc1ccccc1C#Cc1ccc2c(c1)O[C@H](CN(C)C(C)=O)[C@@H](C)CN([C@@H](C)CO)S2(=O)=O	none (no result: Wnt bcat act, MITF act)
COc1ccc(C2=NN(c3ccccc3)C(c3ccc(OC)c(OC)c3)C2)cc1 (configuration not stated)	MITF act 84 (no result: PGC1a acetyl inh)
C/C=C/c1cnc2c(c1)C(=O)N([C@@H](C)CO)C[C@H](C)[C@@H](CN(C)C(=O)C1CCCCC1)O2	none (no result: Wnt bcat act, MITF act)
C[C@H](CO)N1C[C@H](C)[C@@H](CN(C)Cc2ccccc2)Oc2ccc(NC(=O)CCN3CCOCC3)cc2C1=O	none (no result: PGC1a acetyl inh, Wnt bcat act, MITF act)
CC1CCC(NC(=O)c2ccc(NS(=O)(=O)c3ccc4[nH]c(=O)[nH]c4c3)cc2)CC1 (configuration not stated)	MITF act 98 (no result: PGC1a acetyl inh)
C[C@@H]1CN([C@@H](C)CO)C(=O)c2cc(NS(=O)(=O)c3ccc(F)cc3)ccc2O[C@@H]1CN(C)S(=O)(=O)c1cccs1	none (no result: Wnt bcat act, MITF act)
CCCNC(=O)N1[C@H](CO)[C@@H](c2ccc(C3=CCCC3)cc2)[C@@H]1CN(C)C(C)=O	Cneo AK release 87 (no result: Wnt bcat act, MITF act)
Cc1cc(C[n+]2cc(Br)ccc2N)c2ncccc2c1	Wnt bcat act 40.6 (no result: Cneo AK release)
C[C@@H]1CN([C@@H](C)CO)C(=O)c2cc(C3=CCCCC3)cnc2O[C@H]1CN(C)C(=O)C1CCOCC1	none (no result: Wnt bcat act, MITF act)
OC[C@H]1[C@@H](c2ccc(-c3cccnc3)cc2)[C@H]2CN(CC3CCOCC3)CCCCN21	none (no result: Wnt bcat act, MITF act)
CCOC(=O)/C=C1\SCC(=O)N1CC(=O)Nc1ccc2c(c1)CCC2	Wnt bcat act 43.5 (no result: PGC1a acetyl inh)
